# Experiments:
# Cyclooxygenase [1] = target: T1, Cyclooxygenase (Homo sapiens, UniProt P35354+P23219); assay: Inhibition of human platelet Prostaglandin G/H synthase
# Cavia porcellus [2] = assay: Inhibition of antigen-induced leukotriene-mediated bronchoconstriction in conscious guinea pig at the dose of 30mg/Kg, ip.; type: functional
# Procedure, shortened: (§1)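 Male Hartley guinea pigs (250–300 g), actively ovalbumin-sensitized, fasted 18 h, anesthetized, pleural pressure transducer fitted. Dosed 60 min before aerosolized ovalbumin challenge with pyrilamine (10 mg/kg ip), indomethacin (10 mg/kg ip) and test agent (ip as 5% Tween 80 suspension). Head-out plethysmography after recovery; Cdyn mean change from baseline over 5–15 min post-challenge vs controls; 5–10 animals per dose; Dunnett's test.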
# [3] = target: T2, Polyunsaturated fatty acid 5-lipoxygenase (Homo sapiens, UniProt P09917); assay: Inhibition of human neutrophil 5-lipoxygenase
# T2 sequence (P09917 whole entry): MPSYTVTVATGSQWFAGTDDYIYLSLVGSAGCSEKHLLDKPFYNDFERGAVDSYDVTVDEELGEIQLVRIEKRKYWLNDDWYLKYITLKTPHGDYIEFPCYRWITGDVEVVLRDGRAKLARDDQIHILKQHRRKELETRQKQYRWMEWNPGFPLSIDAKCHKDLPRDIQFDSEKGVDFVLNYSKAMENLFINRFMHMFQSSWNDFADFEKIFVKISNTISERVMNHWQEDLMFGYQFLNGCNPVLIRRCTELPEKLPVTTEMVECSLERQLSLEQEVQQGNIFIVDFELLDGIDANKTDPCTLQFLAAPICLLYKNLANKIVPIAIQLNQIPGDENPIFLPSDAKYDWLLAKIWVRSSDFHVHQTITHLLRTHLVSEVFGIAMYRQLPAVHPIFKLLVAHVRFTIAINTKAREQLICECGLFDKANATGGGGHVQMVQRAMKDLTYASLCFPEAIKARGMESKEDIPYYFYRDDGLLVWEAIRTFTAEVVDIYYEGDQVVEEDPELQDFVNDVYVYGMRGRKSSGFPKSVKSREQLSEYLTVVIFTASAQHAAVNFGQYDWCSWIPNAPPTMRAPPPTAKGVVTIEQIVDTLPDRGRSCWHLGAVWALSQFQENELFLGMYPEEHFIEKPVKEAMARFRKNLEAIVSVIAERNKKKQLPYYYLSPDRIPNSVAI
# Cavia porcellus [4] = assay: Inhibition of antigen-induced leukotriene-mediated bronchoconstriction in conscious guinea pig at the dose of 30mg/Kg, ip; type: functional; procedure, shortened: as §1
# Cavia porcellus [5] = assay: Inhibition of antigen-induced leukotriene-mediated bronchoconstriction in conscious guinea pigat the dose of 100mg/Kg, ip; type: functional; procedure, shortened: as §1
# Cavia porcellus [6] = assay: Inhibition of antigen-induced ileukotriene-mediated bronchoconstriction in conscious guinea pig at the dose of 300mg/Kg, po.; type: functional
# Cavia porcellus [7] = assay: Inhibition of antigen-induced leukotriene-mediated bronchoconstriction in conscious guinea pig at the dose of 100mg/Kg, po.; type: functional
# Cavia porcellus [8] = species: Cavia porcellus; assay: Inhibition of cell influx (total cells) in guinea pig; type: functional
# Procedure, shortened: (§2)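 Male Hartley guinea pigs (250–300 g), ovalbumin-sensitized, fasted, pretreated 60 min before challenge with pyrilamine (10 mg/kg ip), indomethacin (10 mg/kg ip) and test agent (ip as 5% Tween 80 suspension). Challenged with aerosolized ovalbumin; 4 h later anesthetized and exsanguinated for late-phase inflammatory cell influx counts (total cells, PMN).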
# Cavia porcellus [9] = species: Cavia porcellus; assay: Inhibition of cell influx (PMN) in guinea pig; type: functional; procedure, shortened: as §2
# Cavia porcellus [10] = assay: Inhibition of antigen-induced leukotriene-mediated bronchoconstriction in conscious guinea pig at the dose of 30mg/Kg, po.; type: functional
# Cavia porcellus [11] = assay: Inhibition of antigen-induced leukotriene-mediated bronchoconstriction in conscious guinea pig at the dose of 10mg/Kg, ip; type: functional; procedure, shortened: as §1
# [12] = (§3) Inhibition of human platelet Prostaglandin G/H synthase at the concentration of 10 uM
# Procedure, shortened: (§4)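 CO activity measured in human platelets. Percent inhibition at a single test concentration is compared with untreated control, with significance by ANOVA and Tukey's multiple comparisons test (p < 0.05).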
# Cyclooxygenase [13] = target: T1, Cyclooxygenase; assay: (§5) Inhibition of human platelet Prostaglandin G/H synthase at the concentration of 1 uM; procedure, shortened: as §4
# [14] = target: T3, Polyunsaturated fatty acid 5-lipoxygenase (Homo sapiens) (UniProt P09917); assay: Inhibition of lipoxygenase at the concentration of 0.1 uM
# T3 sequence (whole entry): T2 sequence (P09917 whole entry)
# Procedure, shortened: (§6)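 5-LO activity measured in human peripheral blood leukocytes. Percent inhibition at a single test concentration is compared with untreated control, with significance by ANOVA and Tukey's multiple comparisons test (p < 0.05).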
# [15] = target: T3, Polyunsaturated fatty acid 5-lipoxygenase (Homo sapiens); assay: Inhibition of lipoxygenase at the concentration of 1 uM; procedure, shortened: as §6
# Cyclooxygenase [16] = target: T1, Cyclooxygenase; assay: as §5; type: functional; procedure, shortened: as §4
# [17] = target: T3, Polyunsaturated fatty acid 5-lipoxygenase (Homo sapiens); assay: Inhibition of human neutrophil 5-lipoxygenase at the concentration of 0.1 uM; procedure, shortened: as §6
# [18] = target: T3, Polyunsaturated fatty acid 5-lipoxygenase (Homo sapiens); assay: (§7) Inhibition of human neutrophil 5-lipoxygenase at the concentration of 1 uM; procedure, shortened: as §6
# Cyclooxygenase [19] = target: T1, Cyclooxygenase; assay: as §3; type: functional; procedure, shortened: as §4
# [20] = target: T3, Polyunsaturated fatty acid 5-lipoxygenase (Homo sapiens); assay: as §7; type: functional; procedure, shortened: as §6
IC50 (Cyclooxygenase [1]) [µM],IC50 [3] [nM],SMILES,inhibition in vivo at 30 mg/kg (Cavia porcellus [4]) [%],also measured
1.3,120,Cc1cc(/C=C/c2ccc(F)cc2)cc(C)c1O [ENOFELAST],–,inhibition in vivo at 30 mg/kg (Cavia porcellus [2]): 43%
1.4,90,CCc1cc(/C=C/c2cccs2)cc(OC)c1O,51,–
1.5,91,COc1ccc(/C=C/c2cc(C)c(O)c(C)c2)cc1,28,–
–,1700,CC(C)(C)c1cc(/C=C/c2cccnc2)cc(C(C)(C)C)c1O,–,inhibition in vivo at 100 mg/kg (Cavia porcellus [5]): 10%; inhibition in vivo at 300 mg/kg (Cavia porcellus [6]): 7.7%; inhibition in vivo at 100 mg/kg (Cavia porcellus [7]): -2%; Inhibition (Cavia porcellus [8]): 0%; Inhibition (Cavia porcellus [9]): 0%; inhibition in vivo at 30 mg/kg (Cavia porcellus [10]): -24%
1.3,86,CCCc1cc(/C=C/c2cccs2)cc(OC)c1O,57,Inhibition (Cavia porcellus [8]): 77%; Inhibition (Cavia porcellus [9]): 54%
2.5,130,Cc1cccc(/C=C/c2cc(C)c(O)c(C)c2)c1,–,inhibition in vivo at 30 mg/kg (Cavia porcellus [2]): 49%
3.1,86,COc1cc(/C=C/c2cccs2)cc(C)c1O,41,–
3.2,290,Cc1ccc(/C=C/c2cc(C)c(O)c(C)c2)cc1,–,inhibition in vivo at 30 mg/kg (Cavia porcellus [2]): 59%
0.78,54,Cc1cc(/C=C/c2cccs2)cc(C)c1O,70.3,inhibition in vivo at 10 mg/kg (Cavia porcellus [11]): 34.5%; Inhibition (Cavia porcellus [8]): 78%; Inhibition (Cavia porcellus [9]): 95%
< 10,45,Cc1cc(/C=C/c2ccsc2)cc(C)c1O,26,inhibition [12]: 96%; inhibition (Cyclooxygenase [13]): 38%
< 1,< 1000,Cc1cc(/C=C/c2c(F)cccc2F)cc(C)c1O,–,inhibition [12]: 94%; inhibition [14]: 12%; inhibition (Cyclooxygenase [13]): 73%; inhibition [15]: 96%
< 10,< 1000,CCc1cc(/C=C/c2cccnc2)cc(CC)c1O,–,inhibition (Cyclooxygenase [16]): 20%; inhibition [17]: 36%; inhibition [18]: 86%; inhibition (Cyclooxygenase [19]): 82%
1,< 1000,CCCC/C(=C\c1cc(C)c(O)c(C)c1)c1ccc(F)cc1,–,inhibition [12]: 86%; inhibition [14]: 17%; inhibition (Cyclooxygenase [13]): 52%; inhibition [15]: 93%
> 10,> 1000,Cc1cc(/C=C/c2ccccc2C(=O)O)cc(C)c1O,–,inhibition [12]: 25%; inhibition [20]: 12%; inhibition (Cyclooxygenase [13]): 16%

# Source: ChEMBL document CHEMBL1124816, “Effect of structure on potency and selectivity in 2,6-disubstituted 4-(2-arylethenyl)phenol lipoxygenase inhibitors” (J Med Chem, 1990)
